In ChEMBL document CHEMBL1146375, “Synthetic studies on novel benzimidazolopeptides with antimicrobial, cytotoxic and anthelmintic potential” (2007):
In brackets after ≈: the same amount, converted by molar mass.

What was measured:
Escherichia coli [1] = experiment: Antibacterial activity against Escherichia coli NCIM 2065 after 18 hrs by disc diffusion method; format: functional
Summary of the method: (§1)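 Modified Kirby-Bauer disc diffusion. Plates inoculated with spore suspension (about 6 × 10⁴ spores mL^-1). Sterile 6 mm paper discs carried test samples at 10 mg mL^-1; ciprofloxacin disc as reference, DMF disc as negative control. Plates held 18 h at 37 °C. Inhibition zone diameters (mm) averaged over triplicate sets.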

Pontoscolex corethrurus [2] = experiment: Anthelmintic activity against Pontoscolex corethrurus ICARBC 408 assessed as mean paralyzing time; format: functional
Summary of the method: (§2)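 Earthworms exposed to test suspensions at 2 mg mL^-1 (0.2% w/v), made by triturating compound with Tween 80 (0.5%) and distilled water, then mechanically stirred 30 min. Mebendazole suspension prepared alike as reference. Paralysis and death times recorded; death confirmed by no movement in 50 °C water. Means from triplicate sets.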

Microsporum audouinii [3] = experiment: Antifungal activity against Microsporum audouinii MUCC 545 after 48 hrs by tube dilution method; format: functional
Summary of the method: (§3)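 Tube dilution MIC as for bacteria (seven concentrations, 200–3.1 […]), with DMSO in place of DMF. Tubes inoculated with fungal culture and incubated 48 h at 37 °C. MIC read from presence or absence of growth.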

Bacillus subtilis [4] = experiment: Antibacterial activity against Bacillus subtilis NCIM 2063 after 18 hrs by tube dilution method; format: functional; conditions: NCIM 2063, 18 h
Summary of the method: (§4)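 Tube dilution MIC. Stock diluted in sterile broth to seven concentrations from 200 to 3.1 […]. Each tube inoculated with one loopful of test bacterium and incubated 18 h at 37 °C. MIC read from presence or absence of growth.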

Staphylococcus aureus [5] = experiment: Antibacterial activity against Staphylococcus aureus NCIM 2079 after 18 hrs by disc diffusion method; format: functional; summary of the method: as §1
Eudrilus [6] = experiment: Anthelmintic activity against Eudrilus sp. assessed as mean paralyzing time; format: functional; summary of the method: as §2
Bacillus subtilis [7] = experiment: Antibacterial activity against Bacillus subtilis NCIM 2063 after 18 hrs by disc diffusion method; format: functional; summary of the method: as §1
Trichophyton benhamiae [8] = experiment: Antifungal activity against Trichophyton mentagrophytes MUCC 665 after 48 hrs by disc diffusion method; format: functional, Arthroderma benhamiae
Summary of the method: (§5)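 Agar well diffusion on plates inoculated with spore suspension in normal saline from cultures on Sabouraud's broth. Wells punched and loaded with test samples or griseofulvin at 10 mg mL^-1, with DMSO as negative control. Incubated 48 h at 37 °C.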

Pseudomonas aeruginosa [9] = experiment: Antibacterial activity against Pseudomonas aeruginosa NCIM 2034 after 18 hrs by disc diffusion method; format: functional; summary of the method: as §1
Pseudomonas aeruginosa [10] = experiment: Antibacterial activity against Pseudomonas aeruginosa NCIM 2034 after 18 hrs by tube dilution method; format: functional; conditions: NCIM 2034, 18 h; summary of the method: as §4
Candida albicans [11] = experiment: Antifungal activity against Candida albicans MUCC 29 after 48 hrs by tube dilution method; format: functional; summary of the method: as §3
Aspergillus niger = experiment: Antifungal activity against Aspergillus niger MUCC 177 after 48 hrs by disc diffusion method; format: functional; summary of the method: as §5
Trichophyton benhamiae [12] = experiment: Antifungal activity against Trichophyton mentagrophytes MUCC 665 after 48 hrs by tube dilution method; format: functional, Arthroderma benhamiae; summary of the method: as §3
Pontoscolex corethrurus [13] = experiment: Anthelmintic activity against Pontoscolex corethrurus ICARBC 408 assessed as mean death time; format: functional
Summary of the method: (§6)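 Earthworms exposed to test suspensions at 2 mg mL−1, prepared by triturating compound with Tween 80 (0.5%) and distilled water, stirring 30 min, then diluting to 0.2% w/v. Mebendazole suspension was made the same way. Death was confirmed by moving worms into 50 °C warm water and looking for movement. Mean death time (min) taken from triplicate sets.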

Eudrilus [14] = experiment: Anthelmintic activity against Eudrilus sp. assessed as mean death time; format: functional; summary of the method: as §6
Microsporum audouinii [15] = experiment: Antifungal activity against Microsporum audouinii MUCC 545 after 48 hrs by disc diffusion method; format: functional; summary of the method: as §5
Escherichia coli [16] = experiment: Antibacterial activity against Escherichia coli NCIM 2065 after 18 hrs by tube dilution method; format: functional; conditions: NCIM 2065, 18 h
[17] = Anthelmintic activity against Megascoplex konkanensis ICARBC 211 assessed as mean paralyzing time; format: functional; summary of the method: as §2
Staphylococcus aureus [18] = experiment: Antibacterial activity against Staphylococcus aureus NCIM 2079 after 18 hrs by tube dilution method; format: functional; conditions: NCIM 2079, 18 h; summary of the method: as §4
Candida albicans [19] = experiment: Antifungal activity against Candida albicans MUCC 29 after 48 hrs by disc diffusion method; format: functional; summary of the method: as §5
[20] = Anthelmintic activity against Megascoplex konkanensis ICARBC 211 assessed as mean death time; format: functional; summary of the method: as §2

Row | Compound | Time (Pontoscolex corethrurus [2]) | MIC (Microsporum audouinii [3]) | MIC (Bacillus subtilis [4]) | inhibition zone (IZ) (Staphylococcus aureus [5]) | Time (Eudrilus [6]) | inhibition zone (IZ) (Bacillus subtilis [7]) | inhibition zone (IZ) (Trichophyton benhamiae [8]) | inhibition zone (IZ) (Pseudomonas aeruginosa [9]) | MIC (Pseudomonas aeruginosa [10]) | MIC (Candida albicans [11]) | inhibition zone (IZ) (Aspergillus niger) | MIC (Trichophyton benhamiae [12]) | Time (Pontoscolex corethrurus [13]) | Time (Eudrilus [14]) | inhibition zone (IZ) (Microsporum audouinii [15]) | MIC (Escherichia coli [16]) | TIME [17] | MIC (Staphylococcus aureus [18]) | inhibition zone (IZ) (Candida albicans [19]) | TIME [20] | also measured
1 | CC[C@H](C)[C@H](NC(=O)[C@H](CC(C)C)NC(=O)c1cc(-c2nc3cc(C)c(C)cc3[nH]2)ccc1O)C(=O)OC | 29.83 min | 6 µg/mL (≈ 11.5 µM) | 6 µg/mL (≈ 11.5 µM) | 10 mm | 25.69 min | 15 mm | 13 mm | 20 mm | 6 µg/mL (≈ 11.5 µM) | 6 µg/mL (≈ 11.5 µM) | 19 mm | 6 µg/mL (≈ 11.5 µM) | 41.53 min | 36.12 min | 12 mm | 12.5 µg/mL (≈ 23.9 µM) | 0.425 h | 12.5 µg/mL (≈ 23.9 µM) | 19 mm | 0.569 h | inhibition zone (IZ) (Escherichia coli [1]): 16 mm
2 | COC(=O)[C@H](Cc1ccccc1)NC(=O)c1cc(-c2nc3cc(C)c(C)cc3[nH]2)ccc1O | 30.34 min | 25 µg/mL (≈ 56.4 µM) | 6 µg/mL (≈ 13.5 µM) | 10 mm | 26.78 min | 14 mm | 15 mm | 24 mm | 6 µg/mL (≈ 13.5 µM) | 6 µg/mL (≈ 13.5 µM) | 17 mm | 6 µg/mL (≈ 13.5 µM) | 42.56 min | 37.74 min | 9 mm | 12.5 µg/mL (≈ 28.2 µM) | 0.437 h | 12.5 µg/mL (≈ 28.2 µM) | 17 mm | 0.592 h | inhibition zone (IZ) (Escherichia coli [1]): 17 mm
3 | COC(=O)[C@@H]1CCCN1C(=O)[C@H](Cc1cnc[nH]1)NC(=O)c1cc(I)c(-c2nc3cc(C)c(C)cc3[nH]2)c(I)c1 | 17.52 min | 25 µg/mL (≈ 32.6 µM) | 6 µg/mL (≈ 7.83 µM) | 11 mm | 13.48 min | 14 mm | 12 mm | 24 mm | 6 µg/mL (≈ 7.83 µM) | 6 µg/mL (≈ 7.83 µM) | 13 mm | 6 µg/mL (≈ 7.83 µM) | 29.58 min | 23.98 min | 9 mm | 12.5 µg/mL (≈ 16.3 µM) | 0.229 h | 12.5 µg/mL (≈ 16.3 µM) | 16 mm | 0.379 h | inhibition zone (IZ) (Escherichia coli [1]): 17 mm
4 | COC(=O)[C@H](Cc1ccc(O)cc1)NC(=O)[C@H](C)NC(=O)[C@H](Cc1c[nH]c2ccccc12)NC(=O)c1cc(-c2nc3cc(C)c(C)cc3[nH]2)ccc1O | 17.6 min | 12.5 µg/mL (≈ 17.4 µM) | 12.5 µg/mL (≈ 17.4 µM) | 10 mm | 13.41 min | 13 mm | 14 mm | 21 mm | 6 µg/mL (≈ 8.37 µM) | 6 µg/mL (≈ 8.37 µM) | 16 mm | 6 µg/mL (≈ 8.37 µM) | 29.34 min | 24.07 min | 11 mm | 12.5 µg/mL (≈ 17.4 µM) | 0.228 h | 12.5 µg/mL (≈ 17.4 µM) | 17 mm | 0.379 h | inhibition zone (IZ) (Escherichia coli [1]): 16 mm
5 | COC(=O)[C@H](CCCNC(=N)N[N+](=O)[O-])NC(=O)c1ccc(-c2nc3cc(C)c(C)cc3[nH]2)cc1 | 21.65 min | 12.5 µg/mL (≈ 26 µM) | 12.5 µg/mL (≈ 26 µM) | 9 mm | 18.67 min | 14 mm | 12 mm | 23 mm | 6 µg/mL (≈ 12.5 µM) | 12.5 µg/mL (≈ 26 µM) | 15 mm | 12.5 µg/mL (≈ 26 µM) | 35.22 min | 28.21 min | 8 mm | 12.5 µg/mL (≈ 26 µM) | 0.309 h | 25 µg/mL (≈ 51.9 µM) | 15 mm | 0.443 h | inhibition zone (IZ) (Escherichia coli [1]): 17 mm
6 | COC(=O)[C@H](C)NC(=O)[C@@H](NC(=O)[C@H](C)NC(=O)c1cc(-c2nc3cc(C)c(C)cc3[nH]2)ccc1O)C(C)C | 29.89 min | 6 µg/mL (≈ 11.2 µM) | 6 µg/mL (≈ 11.2 µM) | 9 mm | 25.55 min | 13 mm | 14 mm | 19 mm | 6 µg/mL (≈ 11.2 µM) | 6 µg/mL (≈ 11.2 µM) | 16 mm | 6 µg/mL (≈ 11.2 µM) | 41.79 min | 36.23 min | 10 mm | 25 µg/mL (≈ 46.5 µM) | 0.426 h | 25 µg/mL (≈ 46.5 µM) | 18 mm | 0.578 h | inhibition zone (IZ) (Escherichia coli [1]): 16 mm
7 | O=C(O)c1cn(C2CC2)c2cc(N3CCNCC3)c(F)cc2c1=O [CIPROFLOXACIN] | – | – | 6 µg/mL (≈ 18.1 µM) | 20 mm | – | 20 mm | – | 25 mm | 6 µg/mL (≈ 18.1 µM) | – | – | – | – | – | – | 12.5 µg/mL (≈ 37.7 µM) | – | 12.5 µg/mL (≈ 37.7 µM) | – | – | –
8 | COC(=O)Nc1nc2cc(C(=O)c3ccccc3)ccc2[nH]1 [MEBENDAZOLE] | 17.85 min | – | – | – | 13.54 min | – | – | – | – | – | – | – | 29.64 min | 24.05 min | – | – | 0.231 h | – | – | 0.382 h | –
9 | COC1=CC(=O)C[C@@H](C)[C@]12Oc1c(Cl)c(OC)cc(OC)c1C2=O [GRISEOFULVIN] | – | 6 µg/mL (≈ 17 µM) | – | – | – | – | 20 mm | – | – | 6 µg/mL (≈ 17 µM) | 18 mm | 6 µg/mL (≈ 17 µM) | – | – | 17 mm | – | – | – | 20 mm | – | –
